Sampled rows, rich in hits. Any-hit rate of the full collection: about 4.6%.
ALR H2O2 inh: inhibitors of human sulfhydryl oxidase ALR; P55789; purified ALR, DTT oxidation, H2O2 HRP-luminol luminescence; inhibition, % (concentration not given with the values); 290,000 compounds, 3.8% hits; AID 485317;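 active = mean replicate inhibition above about 79%, with every replicate also reaching it, limit read from the data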
NLRP3 yeast inh: NALP3 inhibition in yeast; Yeast reconstituted NLRP3/ASC/caspase-1, beta-gal luminescence, 24 h; inhibition, % at 10 µM; 330,000 compounds, 0.39% hits;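 active = inhibition of 50% or more; inactive = inhibition below 50%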;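 also: plate controls were induced DMSO wells for no effect and uninduced yeast grown without galactose for full effect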
Arr AP2 block: human beta-arrestin and AP2 interaction inhibition; inhibition, % at 10 µM; FITC-arrestin peptide / GST-AP2 beads, flow cytometry; AP2 beta2 appendage carries R879A mutation; 340,000 compounds, 0.31% hits;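 active = inhibition above a set limit, near 3 SD of compounds lacking own fluorescence, cut at about 54% in these data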;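 also: plate controls were DMSO wells for no effect and 5 µM unlabelled arrestin peptide for full effect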
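system = GST-tagged AP2 beta2-adaptin appendage (R879A) on 4 µm glutathione beads | reagent = FITC-labelled arrestin peptide probe, 50 nM final | schedule = compound with beads 12 min RT, then probe 1 h RT | signal = HyperCyt-sampled flow cytometry, FL1 channel, ex 488/em 535 nm | read-out = percent response from loss of bead-bound FITC fluorescence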
PolyA inh: blocks polyadenylation in yeast reporter cells. S. cerevisiae SKY197-pL101 polyadenylation reporter, beta-gal luminescence; efflux-impaired pdr1/pdr3 knockout yeast; score 100 = 6 SD above DMSO. activity score, % at 12 µM. 300,000 compounds, 0.02% hits;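 active = lowest replicate activity score at least 50, where 100 means six control SD above control mean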;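 also: yeast exposed to compound for 9 h at 30 °C; higher score means more reporter readthrough which indicates perturbed polyadenylation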
Pemphigus Ab inh: human desmoglein-3 autoantibody binding inhibition; DSG3-coupled beads, scFv-anti-DSG3-GFP binding, flow cytometry; active compounds read low; binding (percent of control), % at 10 µM; 310,000 compounds, 0.48% hits;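 active = binding more than 3 SD below its plate's average and above zero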;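 also: hits lower antibody fragment binding to DSG3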
NALP1 yeast inh: NALP1 inhibition. 280,000 compounds, 0.61% hits. inhibition, % at 10 µM. S. cerevisiae NALP1/ASC/caspase-1 growth, X-gal OD620, 72 h; in the data active = inhibition mostly above about 24%, no sharp cut-off; inactive = mostly below about 32%
Numbers without * were called inactive.

What do the screens show for `CC(NC(=O)COc1ccccc1)C(c1ccccc1)N1CCN(C)CC1` (configuration not stated)?
ALR H2O2 inh: 97.9*; NLRP3 yeast inh: 17.3; Arr AP2 block: 2.3; PolyA inh: -19.2; Pemphigus Ab inh: 106.3; NALP1 yeast inh: -0.2

Results for O=C(NCCCN1CCCC1=O)C(=O)NCC1OCCCN1S(=O)(=O)c1ccccc1 (configuration not stated) ?
Pemphigus Ab inh: 93.3

How did CCCn1c(N2CCN(S(=O)(=O)Cc3ccccc3)CC2)nc2ccccc21 do in these assays?
NLRP3 yeast inh: 21.4; Arr AP2 block: 2.7; PolyA inh: -10.9; Pemphigus Ab inh: 56.3*; NALP1 yeast inh: 11.0

How did CCC(CC)C(=O)Nc1nnc(S(=O)(=O)N2CCc3ccccc32)s1 do in these assays?
NLRP3 yeast inh: 9.3; Arr AP2 block: 18.2; PolyA inh: -1.0; Pemphigus Ab inh: 92.6; NALP1 yeast inh: 19.0

Results for Cc1ccccc1NC(=O)c1cc[n+]([O-])cc1 ?
NLRP3 yeast inh: 12.8; Arr AP2 block: 16.8; PolyA inh: 6.7; Pemphigus Ab inh: 123.1; NALP1 yeast inh: 29.2

Results for Cc1sc2nc(CN3CCOCC3)nc(N3CCN(S(=O)(=O)c4ccccc4)CC3)c2c1C ?
ALR H2O2 inh: -32.5; NLRP3 yeast inh: 14.1; Arr AP2 block: -1.2; Pemphigus Ab inh: 103.3

What do the screens show for `O=S(=O)(NCC(c1ccco1)N1CCN(c2ccccc2F)CC1)c1ccccc1` (configuration not stated)?
ALR H2O2 inh: 0.6; NLRP3 yeast inh: 8.6; Arr AP2 block: -2.0; PolyA inh: -0.2; Pemphigus Ab inh: 102.7; NALP1 yeast inh: 13.4

What do the screens show for `CCn1c(SCC(=O)c2ccccc2)nnc1-c1cccnc1`?
ALR H2O2 inh: 91.0*; NLRP3 yeast inh: 10.1; Arr AP2 block: -6.5; PolyA inh: 13.0; Pemphigus Ab inh: 82.1; NALP1 yeast inh: 8.1

How did CC1(C)COC(c2cc([N+](=O)[O-])ccc2Cl)=N1 do in these assays?
NLRP3 yeast inh: 27.8; Arr AP2 block: -0.1; PolyA inh: -3.3; Pemphigus Ab inh: 105.0; NALP1 yeast inh: 0.9

What do the screens show for `Cc1cc2c(N=O)c(NO)ccc2[nH]1`?
ALR H2O2 inh: 78.9*; NLRP3 yeast inh: -4.0; Arr AP2 block: 22.3; PolyA inh: -7.9; Pemphigus Ab inh: 95.5; NALP1 yeast inh: -1.7

How did CC(C)(C)NC(=O)N1c2ccccc2Sc2ccccc21 do in these assays?
ALR H2O2 inh: 81.6*; NLRP3 yeast inh: 2.5; Arr AP2 block: 0.1; PolyA inh: -17.8; Pemphigus Ab inh: inconclusive; NALP1 yeast inh: 17.7

Results for CC(/C=N/NC(=O)c1ccc(Br)cc1)=C\c1ccccc1 ?
ALR H2O2 inh: -2.5; NLRP3 yeast inh: 8.4; Arr AP2 block: -2.3; PolyA inh: 15.8; Pemphigus Ab inh: 101.1; NALP1 yeast inh: 36.1*

Results for CN1C=CC=C/C1=C1\SC(=S)N(C2CCCCC2)C1=O ?
ALR H2O2 inh: 98.9*; NLRP3 yeast inh: 22.2; Arr AP2 block: -0.7; PolyA inh: -4.9; Pemphigus Ab inh: 102.4; NALP1 yeast inh: 8.3

How did O=c1[nH]c2c(s1)C(c1ccccc1)C1C3CCC(C3)C1S2 (configuration not stated) do in these assays?
ALR H2O2 inh: 17.3; NLRP3 yeast inh: 16.3; Arr AP2 block: -0.9; PolyA inh: -14.0; Pemphigus Ab inh: 102.6; NALP1 yeast inh: -0.3

What do the screens show for `COc1cc(/C=N/NC(=O)c2c(-c3ccccc3)noc2C)ccc1O`?
ALR H2O2 inh: 98.8*; NLRP3 yeast inh: 1.4; Arr AP2 block: -3.6; PolyA inh: 0.2; Pemphigus Ab inh: 104.5

Results for Cc1ccc(C2C3=C(CCCC3=O)Nc3[nH]c(=S)[nH]c(=O)c32)cc1 (configuration not stated) ?
NLRP3 yeast inh: 22.9; Arr AP2 block: 11.3; PolyA inh: 17.4; Pemphigus Ab inh: 96.8; NALP1 yeast inh: -11.1

How did CN(c1ccccc1C(=O)NC1CCCCC1)S(=O)(=O)c1ccccc1 do in these assays?
ALR H2O2 inh: -4.3; NLRP3 yeast inh: 23.1; Arr AP2 block: 15.7; PolyA inh: 1.3; NALP1 yeast inh: 5.7
